Results as given in ChEMBL document CHEMBL3797154, “Design and Synthesis of 1-((1,5-Bis(4-chlorophenyl)-2-methyl-1H-pyrrol-3-yl)methyl)-4-methylpiperazine (BM212) and N-Adamantan-2-yl-N'-((E)-3,7-dimethylocta-2,6-dienyl)ethane-1,2-diamine (SQ109) Pyrrole Hybrid Derivatives: Discovery of Potent Antitubercular Agents Effective against …” (J Med Chem, 2016).
Converted amounts (≈) assume the structure as drawn. The source made the active and inactive calls. No cut-off for these calls is given here.

How the values were obtained:
[1] = system: Mycobacterium tuberculosis variant bovis BCG; assay: Antimycobacterial activity against Mycobacterium bovis BCG Pasteur ATCC 35734 assessed as inhibition of mycobacterial growth incubated for 24 hrs by MABA method; assay type: functional; conditions: Pasteur ATCC 35734, 24 h
[2] = system: Mycobacterium tuberculosis; assay: Antimycobacterial activity against drug-resistant Mycobacterium tuberculosis isolate MDR1 assessed as inhibition of mycobacterial growth incubated for 9 days; assay type: functional
Procedure, shortened: (§1)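 MIC by HT-SPOTi on Middlebrook 7H10 agar with 0.05% (v/v) glycerol and 10% (v/v) OADC in 96-well format. Compounds dissolved at 50 mg/mL (stock), two-fold serial dilutions, final 500-0.5 µg/mL. Each well spotted with 2 µL early-to-midlog culture (2x10^3 CFU), incubated at 37 °C until distinct spots in control wells. DMSO-only and isoniazid controls; triplicate.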

[3] = system: Mycobacterium tuberculosis; assay: Antimycobacterial activity against drug-resistant Mycobacterium tuberculosis isolate MDR2 assessed as inhibition of mycobacterial growth incubated for 9 days; assay type: functional; procedure, shortened: as §1
[4] = system: Mycobacterium tuberculosis; assay: Antimycobacterial activity against drug-resistant Mycobacterium tuberculosis isolate MDR2 assessed as inhibition of mycobacterial growth at 500 ug/ml incubated for 9 days; assay type: functional, organism-based; procedure, shortened: as §1
[5] = system: Mycobacterium tuberculosis; assay: Antimycobacterial activity against drug-resistant Mycobacterium tuberculosis isolate MDR1 assessed as inhibition of mycobacterial growth at 500 ug/ml incubated for 9 days; assay type: functional, organism-based; procedure, shortened: as §1

Structure (SMILES)	MIC [1] [µg/mL]	MIC ([2]; isolate MDR1, 216 h) [µg/mL]	MIC ([3]; isolate MDR2, 216 h) [µg/mL]	MIC [3]	growth inhibition (GI) [4]	MIC [2]	growth inhibition (GI) [5]
Cc1cc(CN2CCN(c3ccccc3)CC2)c(C)n1-c1ccc(Cl)cc1	32 (≈ 84.2 µM)	31 (≈ 81.6 µM)	> 125	–	–	–	–
Cc1cc(CN2CCN(C3C4CC5CC(C4)CC3C5)CC2)c(C)n1-c1ccccc1F (stereo not given)	1.3 (≈ 3.08 µM)	7.8 (≈ 18.5 µM)	16 (≈ 38 µM)	–	–	–	–
Cc1cc(CNC2C3CC4CC(C3)CC2C4)c(C)n1-c1ccc(Cl)cc1 (stereo not given)	2 (≈ 5.42 µM)	3.9 (≈ 10.6 µM)	125 (≈ 339 µM)	–	–	–	–
Cc1cc(CN2CCN(C3C4CC5CC(C4)CC3C5)CC2)c(C)n1-c1ccc(C(C)C)cc1 (stereo not given)	4 (≈ 8.97 µM)	62 (≈ 139 µM)	125 (≈ 280 µM)	–	–	–	–
Cc1cc(CNCc2ccccc2)c(C)n1-c1ccc(Cl)cc1	0.5 (≈ 1.54 µM)	1 (≈ 3.08 µM)	3.9 (≈ 12 µM)	–	–	–	–
Cc1c(CN2CCN(C34CC5CC(CC(C5)C3)C4)CC2)cc(-c2ccc(Cl)cc2)n1-c1ccc(Cl)cc1	2 (≈ 3.74 µM)	16 (≈ 29.9 µM)	62 (≈ 116 µM)	–	–	–	–
Cc1c(CN2CCN(C3C4CC5CC(C4)CC3C5)CC2)cc(-c2ccc(Cl)cc2)n1-c1ccc(Cl)cc1 (stereo not given)	64 (≈ 120 µM)	125 (≈ 234 µM)	125 (≈ 234 µM)	–	–	–	–
Cc1cc(CNCCc2ccccc2)c(C)n1-c1ccc(Cl)cc1	16 (≈ 47.2 µM)	1.9 (≈ 5.61 µM)	7.8 (≈ 23 µM)	–	–	–	–
Cc1cc(CNOCc2ccccc2)c(C)n1-c1ccc(Cl)cc1	> 64	125 (≈ 367 µM)	–	inactive	inactive	–	–
Cc1c(CNCc2ccccc2)cc(-c2ccc(Cl)cc2)n1-c1ccc(Cl)cc1	8 (≈ 19 µM)	–	–	–	–	–	–
CC(C)=CCC/C(C)=C/CNCCNC1C2CC3CC(C2)CC1C3 (stereo not given) [SQ109]	2 (≈ 6.05 µM)	–	–	–	–	–	–
Cc1cc(CNCc2ccccc2)c(C)n1-c1ccc(F)cc1	13 (≈ 42.2 µM)	7.8 (≈ 25.3 µM)	62 (≈ 201 µM)	–	–	–	–
Cc1cc(CNCc2ccc(F)cc2)c(C)n1-c1ccc(Cl)cc1	0.5 (≈ 1.46 µM)	–	16 (≈ 46.7 µM)	–	–	inactive	inactive
Cc1c(CN2CCN(C3CC4CCC3C4)CC2)cc(-c2ccc(Cl)cc2)n1-c1ccc(Cl)cc1 (mixture of isomers)	64	–	–	–	–	–	–
Cc1cc(/C=N\OCc2ccccc2)c(C)n1-c1ccc(Cl)cc1	> 64	> 125	> 125	–	–	–	–
Cc1cc(CN2CCN(C3C4CC5CC(C4)CC3C5)CC2)c(C)n1-c1ccc(Cl)cc1 (stereo not given)	3.3 (≈ 7.53 µM)	7.8 (≈ 17.8 µM)	16 (≈ 36.5 µM)	–	–	–	–
Cc1c(CN2CCN(c3ccccc3)CC2)c(CN2CCN(c3ccccc3)CC2)c(C)n1-c1ccc(Cl)cc1	> 64	62 (≈ 112 µM)	> 125	–	–	–	–
Cc1cc(CNCc2ccc(Cl)cc2)c(C)n1-c1ccc(Cl)cc1	8 (≈ 22.3 µM)	31 (≈ 86.3 µM)	> 125	–	–	–	–
Cc1cc(CNC2CCCCC2)c(C)n1-c1ccc(Cl)cc1	0.4 (≈ 1.26 µM)	0.5 (≈ 1.58 µM)	16 (≈ 50.5 µM)	–	–	–	–
Cc1cc(CN2CCN(C3C[C@@H]4CC[C@H]3C4)CC2)c(C)n1-c1ccc(Cl)cc1 (mixture of isomers)	32	3.9	31	–	–	–	–
Cc1ccc(CNCc2cc(C)n(-c3ccc(Cl)cc3)c2C)cc1	4 (≈ 11.8 µM)	3.9 (≈ 11.5 µM)	7.8 (≈ 23 µM)	–	–	–	–
Cc1c(CN2CCN(C)CC2)cc(-c2ccc(Cl)cc2)n1-c1ccc(Cl)cc1	0.78 (≈ 1.88 µM)	3.9 (≈ 9.41 µM)	16 (≈ 38.6 µM)	–	–	–	–
Cc1cc(CNOCc2ccccc2)c(C)n1-c1ccc(F)cc1	> 64	62 (≈ 191 µM)	> 125	–	–	–	–
Cc1cccc(-n2c(C)cc(CN3CCN(C4C5CC6CC(C5)CC4C6)CC3)c2C)c1 (stereo not given)	62 (≈ 148 µM)	31 (≈ 74.2 µM)	125 (≈ 299 µM)	–	–	–	–
Cc1cc(CN2CCN(C3CCCCC3)CC2)c(C)n1-c1ccc(Cl)cc1	21 (≈ 54.4 µM)	7.8 (≈ 20.2 µM)	62 (≈ 161 µM)	–	–	–	–
Cc1c(CNC2CCCCC2)cc(-c2ccc(Cl)cc2)n1-c1ccc(Cl)cc1	4 (≈ 9.68 µM)	–	–	–	–	–	–
Cc1cc(CN2CCN(C34CC5CC(CC(C5)C3)C4)CC2)c(C)n1-c1ccc(Cl)cc1	16 (≈ 36.5 µM)	125 (≈ 285 µM)	125 (≈ 285 µM)	–	–	–	–
NNC(=O)c1ccncc1 [ISONIAZID]	–	10 (≈ 72.9 µM)	25 (≈ 182 µM)	–	–	–	–
Cc1c(CN2CCN(c3ccccc3)CC2)cc(-c2ccc(Cl)cc2)n1-c1ccc(Cl)cc1	2 (≈ 4.2 µM)	3.9 (≈ 8.19 µM)	> 125	–	–	–	–
